Measurements as given in ChEMBL document CHEMBL1806465, “Synthesis and biological evaluation of 4-nitro-substituted 1,3-diaryltriazenes as a novel class of potent antitumor agents” (Eur J Med Chem, 2011).
Values after ≈ are worked out from the molar mass of the structure shown. Active and inactive are the calls of the source. The calls are words filed in the database; no cut-off is given here.

What was measured:
[1] = test system: HeLa; assay: Cytotoxicity against human HeLa cells after 72 hrs by MTT assay; assay type: functional, cell-based
[2] = Solubility of the compound in DMSO; assay type: physicochemical
[3] = Solubility of the compound in water; assay type: physicochemical; conditions: buffer
[4] = test system: L1210; assay: Cytotoxicity against mouse L1210 cells at 32 uM; assay type: functional
[5] = Stability of the compound in DMSO after 26.25 hrs by LC/MS/MS analysis in presence of 10% FBS; assay type: physicochemical; conditions: cattle; for Stability: 26.25 h; for remaining at 26.25 h: DMSO with 10% FBS, read-out: Stability
[6] = test system: Nucleic Acid; assay: Binding affinity to calf thymus DNA assessed as change in melting temperature at compound to DNA ratio of 0.3; assay type: nucleic-acid assay; conditions: Bos taurus
In short: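 ct-DNA sonicated, filtered, in Na-cacodylate buffer pH 7, I = 0.05 mol dm-3, 2 x 10^-5 mol dm-3 (as phosphate, ε260 = 6600); compound/DNA ratio 0.3. Absorbance at 260 nm followed versus temperature, compound absorbance subtracted, curves normalized. Tm taken from first-derivative maximum, confirmed by tangent method; ΔTm = Tm(complex) − Tm(free DNA), mean of ≥2 runs, error ±0.5 °C.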

Structure (SMILES) | IC50 [1] [µM] | solubility [2] [µM] | further results
O=C(c1ccccc1F)N(/N=N/c1ccc([N+](=O)[O-])cc1Br)c1ccc([N+](=O)[O-])cc1Br | 1.2 |  | 
COc1ccc(/C=C/C(=O)N(/N=N/c2cc(C(F)(F)F)ccc2Cl)c2cc(C(F)(F)F)ccc2Cl)cc1OC |  | 28.1 (≈ 16.6 µg/mL) | Activity [1]: inactive
O=[N+]([O-])c1ccc(/N=N/Nc2ccc([N+](=O)[O-])cc2Br)c(Br)c1 | 0.94 |  | solubility [3]: Insoluble
CC(=O)Oc1ccc(/C=C/C(=O)N(/N=N/c2cccc(F)c2)c2cccc(F)c2)cc1OC(C)=O |  | 52.1 (≈ 25 µg/mL) | Activity [1]: inactive
CC(=O)N(/N=N/c1ccc([N+](=O)[O-])cc1)c1ccc([N+](=O)[O-])cc1 | 63 |  | 
O=C(c1ccccc1C(F)(F)F)N(/N=N/c1ccc([N+](=O)[O-])cc1Cl)c1ccc([N+](=O)[O-])cc1Cl | 10.6 |  | 
CC(=O)N(/N=N/c1cccc(F)c1)c1cccc(F)c1 |  | 182 (≈ 50 µg/mL) | Activity [1]: inactive
O=C(c1ccccc1C(F)(F)F)N(/N=N/c1ccc([N+](=O)[O-])cc1Br)c1ccc([N+](=O)[O-])cc1Br | 13.3 |  | 
CC(=O)NCC(=O)O.N=C(N)c1ccc(/N=N/Nc2ccc(C(=N)N)cc2)cc1 [DIMINAZEN ACETURATE] | 183 |  | Activity [4]: 50%
CCOC(=O)CC(=O)N(/N=N/c1ccc([N+](=O)[O-])cc1C(F)(F)F)c1ccc([N+](=O)[O-])cc1C(F)(F)F | 0.3 |  | 
COc1cc(/C=C/C(=O)N(/N=N/c2cc(C(F)(F)F)ccc2Cl)c2cc(C(F)(F)F)ccc2Cl)cc(OC)c1 |  | 24.1 (≈ 14.3 µg/mL) | Activity [1]: inactive
O=C(c1ccccc1)N(/N=N/c1ccc([N+](=O)[O-])cc1Br)c1ccc([N+](=O)[O-])cc1Br | 1.53 |  | 
O=C(c1ccc(F)cc1)N(/N=N/c1ccc([N+](=O)[O-])cc1Br)c1ccc([N+](=O)[O-])cc1Br | 0.58 |  | 
CC(=O)Oc1ccc(/C=C/C(=O)N(/N=N/c2ccc(Cl)c(C(F)(F)F)c2)c2ccc(Cl)c(C(F)(F)F)c2)cc1OC(C)=O | 43 |  | 
O=C(c1ccc(C(F)(F)F)cc1)N(/N=N/c1ccc([N+](=O)[O-])cc1C(F)(F)F)c1ccc([N+](=O)[O-])cc1C(F)(F)F | 0.69 |  | 
O=[N+]([O-])c1ccc(/N=N/Nc2ccc([N+](=O)[O-])cc2C(F)(F)F)c(C(F)(F)F)c1 |  |  | solubility [3]: Insoluble; Stability [5]: Stable
O=[N+]([O-])c1ccc(/N=N/Nc2ccc([N+](=O)[O-])cc2Cl)c(Cl)c1 | 3.01 |  | solubility [3]: Insoluble; Activity [6]: inactive; Stability [5]: Stable
COc1ccc(/C=C/C(=O)N(/N=N/c2cc(C(F)(F)F)ccc2Cl)c2cc(C(F)(F)F)ccc2Cl)c(OC)c1 |  | 84.4 (≈ 50 µg/mL) | Activity [1]: inactive
Fc1cccc(/N=N/Nc2cccc(F)c2)c1 |  | 214 (≈ 50 µg/mL) | Activity [1]: inactive
COc1cc(/C=C/C(=O)N(/N=N/c2ccc(Cl)c(C(F)(F)F)c2)c2ccc(Cl)c(C(F)(F)F)c2)ccc1OC(C)=O |  | 16.8 (≈ 10.4 µg/mL) | Activity [1]: inactive
O=[N+]([O-])c1ccc(N=NNc2ccc([N+](=O)[O-])cc2)cc1 |  | 43.5 (≈ 12.5 µg/mL) | 
CC(=O)N(/N=N/c1ccc(Cl)c(C(F)(F)F)c1)c1ccc(Cl)c(C(F)(F)F)c1 | 50.6 |  | 
Clc1ccc(Cl)c(/N=N/Nc2cc(Cl)ccc2Cl)c1 |  | 37.3 (≈ 12.5 µg/mL) | Activity [1]: inactive
FC(F)(F)c1cc(Cl)ccc1/N=N/Nc1ccc(Cl)cc1C(F)(F)F |  | 62.2 (≈ 25 µg/mL) | Activity [1]: inactive
Fc1ccc(/N=N/Nc2ccc(F)cc2F)c(F)c1 |  | 186 (≈ 50 µg/mL) | Activity [1]: inactive

Structure (SMILES) | IC50 [1] [µM] | solubility [2] [µM] | further results
O=C(c1ccc(C(F)(F)F)cc1)N(/N=N/c1ccc([N+](=O)[O-])cc1Cl)c1ccc([N+](=O)[O-])cc1Cl | 1.06 |  | 
O=C(c1ccccc1)N(/N=N/c1ccc([N+](=O)[O-])cc1C(F)(F)F)c1ccc([N+](=O)[O-])cc1C(F)(F)F | 0.6 |  | remaining at 26.25 h [5]: 63%
Fc1ccc(/N=N/Nc2ccc(F)c(F)c2)cc1F |  | 186 (≈ 50 µg/mL) | Activity [1]: inactive
O=[N+]([O-])c1ccc(/N=N/Nc2ccc([N+](=O)[O-])cc2)cc1 |  |  | Activity [1]: inactive
CC(=O)N(/N=N/c1ccc([N+](=O)[O-])cc1C(F)(F)F)c1ccc([N+](=O)[O-])cc1C(F)(F)F |  |  | remaining at 26.25 h [5]: 51%
O=C(c1ccccc1F)N(/N=N/c1ccc([N+](=O)[O-])cc1Cl)c1ccc([N+](=O)[O-])cc1Cl | 2.35 |  | 
O=C(c1cccc(C(F)(F)F)c1)N(/N=N/c1ccc([N+](=O)[O-])cc1Cl)c1ccc([N+](=O)[O-])cc1Cl | 1.18 |  | 
O=C(c1cccc(C(F)(F)F)c1)N(/N=N/c1ccc([N+](=O)[O-])cc1Br)c1ccc([N+](=O)[O-])cc1Br | 1.12 |  | 
O=C(CCl)N(/N=N/c1ccc([N+](=O)[O-])cc1Cl)c1ccc([N+](=O)[O-])cc1Cl | 0.55 |  | 
Clc1cc(Cl)c(/N=N/Nc2cc(Cl)c(Cl)cc2Cl)cc1Cl |  | 41.3 (≈ 16.7 µg/mL) | Activity [1]: inactive
CC(=O)OCC(=O)N(/N=N/c1ccc([N+](=O)[O-])cc1Cl)c1ccc([N+](=O)[O-])cc1Cl | 0.35 |  | 
CC(=O)OCC(=O)N(/N=N/c1ccc([N+](=O)[O-])cc1Br)c1ccc([N+](=O)[O-])cc1Br | 0.49 |  | 
O=C(c1ccccc1C(F)(F)F)N(/N=N/c1ccc([N+](=O)[O-])cc1C(F)(F)F)c1ccc([N+](=O)[O-])cc1C(F)(F)F | 5.35 |  | 
Clc1ccc(/N=N/Nc2ccc(Cl)c(Cl)c2)cc1Cl |  | 74.6 (≈ 25 µg/mL) | 
O=C(Cc1ccccc1)N(/N=N/c1ccc([N+](=O)[O-])cc1Cl)c1ccc([N+](=O)[O-])cc1Cl | 0.53 |  | 
COC(=O)N(/N=N/c1ccc([N+](=O)[O-])cc1Cl)c1ccc([N+](=O)[O-])cc1Cl | 0.98 |  | 
O=C(c1cccc(C(F)(F)F)c1)N(/N=N/c1ccc([N+](=O)[O-])cc1C(F)(F)F)c1ccc([N+](=O)[O-])cc1C(F)(F)F | 0.75 |  | 
O=C(c1ccc(F)cc1)N(/N=N/c1ccc([N+](=O)[O-])cc1C(F)(F)F)c1ccc([N+](=O)[O-])cc1C(F)(F)F | 1 |  | 
O=C(c1cccc(F)c1)N(/N=N/c1ccc([N+](=O)[O-])cc1C(F)(F)F)c1ccc([N+](=O)[O-])cc1C(F)(F)F | 0.88 |  | 
O=C(c1cccc(F)c1)N(/N=N/c1ccc([N+](=O)[O-])cc1Cl)c1ccc([N+](=O)[O-])cc1Cl | 2.5 |  | 
O=C(CCl)N(/N=N/c1ccc([N+](=O)[O-])cc1C(F)(F)F)c1ccc([N+](=O)[O-])cc1C(F)(F)F | 0.8 |  | 
O=C(c1ccccc1)N(/N=N/c1ccc([N+](=O)[O-])cc1Cl)c1ccc([N+](=O)[O-])cc1Cl | 0.59 |  | remaining at 26.25 h [5]: 9%
O=C(c1ccccc1F)N(/N=N/c1ccc([N+](=O)[O-])cc1C(F)(F)F)c1ccc([N+](=O)[O-])cc1C(F)(F)F | 0.8 |  | 
O=[N+]([O-])c1ccc(/N=N/Nc2ccc([N+](=O)[O-])cc2F)c(F)c1 |  |  | solubility [3]: Insoluble
COc1cc(/C=C/C(=O)N(/N=N/c2cc(C(F)(F)F)ccc2Cl)c2cc(C(F)(F)F)ccc2Cl)ccc1OC(C)=O |  | 40.3 (≈ 25 µg/mL) | Activity [1]: inactive
